Results from different studies.
Organism: Staphylococcus aureus
Observed: microbial growth

CC(C)(C)c1cc(NC(=O)Nc2ccc(Oc3ccncc3)cc2)no1
MIC (NCTC8325): 100 µM

Cc1ccc2nc(-c3cc(Br)ccc3O)[nH]c2c1
MIC (broth dilution; ATCC43300 MRSA; drug-resistant strain): 128 mg/L

CO[C@H]1/C=C/O[C@@]2(C)Oc3c(C)c(O)c4c(O)c(c(/C=N/N5CCN(C)CC5)c(O)c4c3C2=O)NC(=O)/C(C)=C\C=C\[C@H](C)[C@H](O)[C@@H](C)[C@@H](O)[C@@H](C)[C@H](OC(C)=O)[C@@H]1C
MIC (NEWMAN): 0.12 mg/L

CCCCCCCCCCCCCCCC(=O)N(C)[C@H](CO)C(=O)N[C@H](C)C(=O)NCC(=O)N(C)[C@@H]1C(=O)N[C@@H](C)C(=O)N[C@H](C(=O)O)Cc2ccc(O)c(c2)-c2cc1ccc2O
MIC (MRSA): 25 mg/L

NC[C@H]1O[C@H](O[C@H]2[C@H](O)[C@@H](O[C@H]3O[C@H](CO)[C@@H](O)[C@H](N)[C@H]3O)[C@H](N)C[C@@H]2N)[C@H](O)[C@@H](O)[C@@H]1O
MIC (USA300): 256 mg/L

CCCCCCCC/C=C\CCCCCCCC(=O)C(F)(F)P(=O)(O)O
MIC (ATCC33591 MRSA; drug-resistant strain): > 200 mg/L

Cc1ccc2nc(-c3ccc([N+](=O)[O-])cc3)n(Cc3ccccc3Cl)c2c1
MIC (broth dilution; ATCC43300 MRSA; drug-resistant strain): 64 mg/L

CCC1C(=NOCc2cn(-c3ccccc3)nn2)CC(c2ccccc2)OC1c1ccccc1 (centres unmarked)
MIC (broth dilution; MTCC96; 24 h): 50 mg/L

O=[N+]([O-])c1ccc(-c2nc3cc(F)ccc3[nH]2)o1
MIC (broth dilution; ATCC700699 MRSA; drug-resistant strain): 4 mg/L

c1ccc2[nH]c(-c3ccncc3)nc2c1
MIC (broth dilution; ATCC43300 MRSA; drug-resistant strain): 256 mg/L

CCOC(=O)c1nnn(-c2cccc(NC(=O)Nc3ccc(Cl)c(Cl)c3)c2)c1C
MIC (broth dilution; ATCC29213): > 64 mg/L

CCC(CC)c1cc(CCN2CCCN(Cc3ccc(C(F)(F)F)cc3)CC2)nc(-c2ccncc2)n1
MIC (ATCCBAA1717; drug-resistant strain, clinical isolate): 4 mg/L

CSc1ccc(-c2nc3ccc(C)cc3[nH]2)cc1
MIC (broth dilution; ATCC43300 MRSA; drug-resistant strain): 32 mg/L

COC(=O)c1cc(-c2cccc(NC(=O)Nc3cccc(Cl)c3)c2)on1
MIC (broth dilution; ATCC29213): > 64 mg/L

Cc1ccc2nc(-c3c4ccccc4cc4ccccc34)[nH]c2c1
MIC (broth dilution; ATCC43300 MRSA; drug-resistant strain): 128 mg/L

COC(=O)c1cc(-c2cccc(NC(=S)Nc3ccc([N+](=O)[O-])cc3)c2)on1
MIC (broth dilution; ATCC29213): > 64 mg/L

C[C@@H](O)[C@H]1C(=O)N2C(C(=O)O)=C(S[C@@H]3CN[C@H](C(=O)N(C)C)C3)[C@H](C)[C@H]12
MIC (USA300): 1 mg/L

COC(=O)c1cc(-c2cccc(NC(=O)Nc3ccc(C(F)(F)F)cc3)c2)on1
MIC (broth dilution; ATCC29213): 8 to 16 mg/L

Cc1ccc2nc(-c3ccc(F)cc3)n(Cc3ccccc3)c2c1
MIC (broth dilution; ATCC43300 MRSA; drug-resistant strain): 64 mg/L

CN[C@H](CC(C)C)C(=O)N[C@H]1C(=O)N[C@@H](CC(N)=O)C(=O)N[C@H]2C(=O)N[C@H]3C(=O)N[C@H](C(=O)N[C@H](C(=O)O)c4cc(O)cc(O)c4-c4cc3ccc4O)[C@H](O)c3ccc(c(Cl)c3)Oc3cc2cc(c3O[C@@H]2O[C@H](CO)[C@@H](O)[C@H](O)[C@H]2O[C@H]2C[C@](C)(N)[C@H](O)[C@H](C)O2)Oc2ccc(cc2Cl)[C@H]1O
MIC (broth dilution; ATCCBAA41; drug-resistant strain): 1 mg/L
